The nature of assay [1]: Antifibrotic activity in C57BL6/J mouse Prox24 cells assessed as inhibition of TGF-beta1-induced COL1A1 mRNA expression incubated for 1 hr followed by TGF-beta1 challenge measured after 6 hrs by real-time PCR analysis. The format is functional. The procedure, abridged:
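mProx24 immortalized proximal tubular cells from C57BL6/J mouse kidneys in DMEM, 10% FCS, 37 °C, 5% CO2. Growth-arrested 24 h in 0.15% FCS. Pretreated 1 h with compound in DMEM/0.15% FCS (DMSO stocks 50, 20, 10, 1 mM), then human TGF-β1 5 ng/mL for 6 h. COL1A1 mRNA expressed relative to TGF-β1 alone (1.0). Mean ± SE of three experiments.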
Background: Real-time PCR tracks product formation cycle by cycle.

The target in assay [2] is T1, Adenosine receptor A3 (Homo sapiens, UniProt P0DMS8).
T1 sequence (P0DMS8 whole entry): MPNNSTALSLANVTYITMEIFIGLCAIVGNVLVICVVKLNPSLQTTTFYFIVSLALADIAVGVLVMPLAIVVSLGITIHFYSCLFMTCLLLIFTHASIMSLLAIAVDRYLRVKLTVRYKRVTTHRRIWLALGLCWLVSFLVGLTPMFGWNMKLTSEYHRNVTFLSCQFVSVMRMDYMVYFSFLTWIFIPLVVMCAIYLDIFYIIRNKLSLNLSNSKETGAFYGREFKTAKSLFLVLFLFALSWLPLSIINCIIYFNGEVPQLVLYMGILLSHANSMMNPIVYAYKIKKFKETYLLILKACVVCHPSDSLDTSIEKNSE
Nature of the assay: Displacement of [125I]-I-AB-MECA from recombinant human adenosine A3 receptor expressed in CHO cells after 60 mins by gamma counting analysis. Type of assay: cell-based. (In general: Loss of bound radioactivity is the signal in a displacement assay; it reports binding, not function.)

In assay [3] the target is T2, Adenosine receptor A2a (Homo sapiens, UniProt P29274). Nature of the assay: Displacement of [3H]-CGS21680 from human adenosine A2A receptor expressed in HEK293 cells at 10 uM after 60 mins by scintillation counting analysis relative to control. Type of assay: cell-based. The procedure, abridged:
(§1)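 HEK-293 hA2AAR membranes (20 μg) incubated 60 min at 25 °C with 15 nM [3H]CGS21680 and increasing ligand concentrations in 50 mM Tris·HCl pH 7.4, 10 mM MgCl2. Nonspecific binding defined with 10 μM NECA. GF/B filtration, scintillation counting. Ki by Cheng–Prusoff. For weak binders, percent inhibition measured at 10 μM, 3–5 duplicate determinations.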

Assay [4] concerns the target T3, Adenosine receptor A3 (Rattus norvegicus, UniProt P28647).
T3 sequence (P28647 whole entry): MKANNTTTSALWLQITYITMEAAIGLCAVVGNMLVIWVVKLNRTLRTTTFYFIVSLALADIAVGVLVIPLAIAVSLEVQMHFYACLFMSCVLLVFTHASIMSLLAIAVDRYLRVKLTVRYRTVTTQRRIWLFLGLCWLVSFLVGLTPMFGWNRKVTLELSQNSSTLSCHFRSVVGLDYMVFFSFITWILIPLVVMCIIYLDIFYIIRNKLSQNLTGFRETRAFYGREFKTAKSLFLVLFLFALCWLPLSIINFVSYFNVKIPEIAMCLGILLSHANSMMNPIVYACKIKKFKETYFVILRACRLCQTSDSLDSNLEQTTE
Kind of assay: Displacement of [125I]-I-AB-MECA from rat adenosine A3 receptor expressed in RBL-2H3 cells after 60 mins by gamma counting analysis. Type of assay: cell-based.

Assay [5] concerns the target T4, Adenosine receptor A1 (Homo sapiens) (UniProt P30542).
T4 sequence (whole entry): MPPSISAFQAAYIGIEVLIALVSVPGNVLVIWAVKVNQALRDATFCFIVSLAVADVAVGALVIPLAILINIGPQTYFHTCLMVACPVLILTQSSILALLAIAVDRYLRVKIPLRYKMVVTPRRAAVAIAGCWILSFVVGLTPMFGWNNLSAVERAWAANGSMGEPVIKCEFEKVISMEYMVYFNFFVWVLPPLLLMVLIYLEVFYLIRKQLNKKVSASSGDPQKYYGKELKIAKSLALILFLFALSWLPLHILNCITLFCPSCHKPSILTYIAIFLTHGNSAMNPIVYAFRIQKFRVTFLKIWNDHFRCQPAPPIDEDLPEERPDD
Nature of the assay: Displacement of [3H]-R-PIA from recombinant human adenosine A1 receptor expressed in CHO cells at 10 uM after 60 mins by scintillation counting analysis relative to control. Type of assay: cell-based.

Assay [6] addresses T2, Adenosine receptor A2a. Nature of the assay: Displacement of [3H]-CGS21680 from human adenosine A2A receptor expressed in HEK293 cells after 60 mins by scintillation counting analysis. Type of assay: cell-based. In short, it runs like this: as §1
Assay [7] has as its target T1, Adenosine receptor A3. Nature of the assay: Partial agonist activity at recombinant human adenosine A3 receptor expressed in CHO cells assessed as […] of forskolin-induced intracellular cAMP production preincubated for 45 mins followed by forskolin challenge measured after 15 mins by liquid scintillation counting analysis in presence of rolipram and adenosine deaminase. The format is functional, cell-based. The procedure, abridged:
(§2)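 CHO cells stably expressing hA3AR, plated 24 h, washed in DMEM/50 mM HEPES pH 7.4, treated with agonists and/or test compounds plus rolipram 10 μM and adenosine deaminase 3 U/mL. Forskolin 10 μM added after 45 min, incubation continued 15 min. Lysed in 0.1 M HCl. cAMP quantified by [3H]cAMP (2 nM)–PKA competitive binding, GF/C filtration, scintillation counting. Expressed relative to NECA full agonist (100%). Curves from three determinations.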

The target in assay [8] is T5, Adenosine receptor A2b (Homo sapiens) (UniProt P29275).
T5 sequence (whole entry): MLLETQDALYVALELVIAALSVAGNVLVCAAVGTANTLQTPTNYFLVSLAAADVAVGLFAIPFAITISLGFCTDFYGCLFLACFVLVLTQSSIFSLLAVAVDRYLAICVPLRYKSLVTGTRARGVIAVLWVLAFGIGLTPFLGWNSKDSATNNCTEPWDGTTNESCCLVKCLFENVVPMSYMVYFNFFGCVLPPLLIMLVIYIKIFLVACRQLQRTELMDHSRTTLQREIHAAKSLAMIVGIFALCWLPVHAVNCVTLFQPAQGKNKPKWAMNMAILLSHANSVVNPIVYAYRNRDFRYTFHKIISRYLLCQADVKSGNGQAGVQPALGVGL
Nature of the assay: Agonist activity at recombinant human adenosine A2B receptor expressed in CHO cells assessed as activation of intracellular cAMP production at 10 uM in presence of rolipram and adenosine deaminase relative to NECA. The format is functional, cell-based. In short, it runs like this: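 CHO cells stably expressing hA2BAR, plated 24 h, washed in DMEM with 50 mM HEPES pH 7.4, then exposed to compounds with rolipram 10 μM and adenosine deaminase 3 U/mL (no forskolin). Lysed in 0.1 M ice-cold HCl. cAMP measured by competitive binding of [3H]cAMP (2 nM) to protein kinase A against a 0–16 pmol standard curve, filtration, scintillation counting.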
On the technique in general: Cyclic AMP is a second messenger, typically raised through Gs and lowered through Gi signalling.

For assay [9], the target named is T6, Adenosine receptor A3 (Homo sapiens) (UniProt P0DMS8).
T6 sequence (whole entry): T1 sequence (P0DMS8 whole entry)
Nature of the assay: Partial agonist activity at recombinant human adenosine A3 receptor expressed in CHO cells assessed as stimulation of forskolin-induced intracellular cAMP production at 10 uM preincubated for 45 mins followed by forskolin challenge measured after 15 mins by liquid scintillation counting analysis in presence of rolipram and adenosine deaminase relative to NECA. The format is functional, cell-based. The procedure, abridged:
as §2

The next assay deals with T7, Adenosine receptor A1 (Homo sapiens, UniProt P30542).
T7 sequence (P30542 whole entry): T4 sequence (whole entry)
Nature of the assay: Displacement of [3H]-R-PIA from recombinant human adenosine A1 receptor expressed in CHO cells after 60 mins by scintillation counting analysis. Type of assay: cell-based.

Assay [10] deals with T6, Adenosine receptor A3 (Homo sapiens). Kind of assay: Antagonist activity at recombinant human adenosine A3 receptor expressed in CHO cells assessed as forskolin-induced intracellular cAMP production preincubated for 45 mins followed by forskolin challenge measured after 15 mins by liquid scintillation counting analysis in presence of rolipram and adenosine deaminase relative to NECA. Type of assay: functional, cell-based. Also on record: scale not given: the % may be the effect or the level left. In short, it runs like this: as §2

T2 sequence (P29274 whole entry): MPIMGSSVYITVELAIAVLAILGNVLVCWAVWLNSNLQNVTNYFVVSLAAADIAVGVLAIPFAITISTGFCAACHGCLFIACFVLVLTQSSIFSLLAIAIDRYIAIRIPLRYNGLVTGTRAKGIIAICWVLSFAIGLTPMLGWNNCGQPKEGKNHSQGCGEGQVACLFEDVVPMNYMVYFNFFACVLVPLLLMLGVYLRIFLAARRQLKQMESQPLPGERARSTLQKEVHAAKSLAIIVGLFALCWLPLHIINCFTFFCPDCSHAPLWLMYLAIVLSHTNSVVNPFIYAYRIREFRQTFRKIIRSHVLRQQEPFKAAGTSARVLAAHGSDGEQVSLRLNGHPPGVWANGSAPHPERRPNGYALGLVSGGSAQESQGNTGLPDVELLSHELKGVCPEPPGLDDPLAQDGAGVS

In general, IC50 refers to the point on the concentration scale where inhibition reaches its midpoint. By Ki is commonly meant a measure of affinity in units of concentration, obtained from inhibition or displacement. What is called inhibition is the relative decrease from the control value, in per cent. `CCCCC#Cc1nc(NCc2cccc(F)c2)c2ncn([C@H]3[C@H](O)[C@H](O)[C@@H]4C[C@@H]43)c2n1`: in [1], the half-maximal inhibitory concentration (IC50) was 3170 nM. The Ki at Adenosine receptor A3 [2] was determined as 16 nM; at Adenosine receptor A3 [4] it was 43 nM. Besides, the figures for the inhibition (at Adenosine receptor A2a [3]; in [5]) were 27% and 21%, respectively.
A word on the EC50: it is the midpoint of the concentration-response curve. `CCCCC#Cc1nc(NC)c2ncn([C@H]3[C@H](O)[C@H](O)[C@@H]4C[C@@H]43)c2n1`: the Ki at Adenosine receptor A2a [6] was 7490 nM; at Adenosine receptor A3 [2] it was 4.9 nM; on Adenosine receptor A3 [4], 231 nM. The concentration for half-maximal inhibition (IC50) in assay [1] was 830 nM. Besides, the EC50 at Adenosine receptor A3 [7] came to 45.8 nM. In addition, the Activity in [8] turned out to be 15.7%. Also, in assay [9], the max activation was determined as 29.1%. For the same molecule, the inhibition in [5] came out at 14%.
On to `CCCCC#Cc1nc(N)c2ncn([C@H]3[C@H](O)[C@H](O)[C@@H]4C[C@@H]43)c2n1`, for which the results for the inhibition constant (Ki) at Adenosine receptor A2a [6], at Adenosine receptor A3 [2] and at Adenosine receptor A3 [4] were 100 nM, 16.2 nM and 65 nM, respectively. Besides, in assay [1], the 50% inhibitory concentration (IC50) was found to be 6120 nM. Further, in assay [5], the inhibition worked out at 29%.
As for `CCCCC#Cc1nc(NC2CC2)c2ncn([C@H]3[C@H](O)[C@H](O)[C@@H]4C[C@@H]43)c2n1`, the Ki on Adenosine receptor A2a [6] amounted to 2200 nM; on Adenosine receptor A1, 2170 nM; at Adenosine receptor A3 [2], 9.2 nM; on Adenosine receptor A3 [4] it was 39 nM. Also, the IC50 in assay [1] amounted to 11800 nM.
Taken in the same sequence, the figures for `CCCCC#Cc1nc(NC2CCCC2)c2ncn([C@H]3[C@H](O)[C@H](O)[C@@H]4C[C@@H]43)c2n1` were 1760 nM, 1580 nM, 160 nM, 58 nM and > 50000 nM.
As to `CCCCC#Cc1nc(NCc2cccc(Cl)c2)c2ncn([C@H]3[C@H](O)[C@H](O)[C@@H]4C[C@@H]43)c2n1`, in assay [10], the Activity was < 5%. The inhibitory constant (Ki) was found to be 3310 nM on Adenosine receptor A2a [6], 7.8 nM at Adenosine receptor A3 [2] and 10.7 nM at Adenosine receptor A3 [4]. For the same molecule, in [1], the IC50 came out at 2870 nM. The inhibition in [5] stood at 19%.
Regarding `CCCCC#Cc1nc(NCc2cccc(I)c2)c2ncn([C@H]3[C@H](O)[C@H](O)[C@@H]4C[C@@H]43)c2n1`, the Activity in [10] is < 5%. Further, the Ki is 2530 nM at Adenosine receptor A2a [6], 12 nM on Adenosine receptor A3 [2] and 26 nM at Adenosine receptor A3 [4]. Besides, in [1], the IC50 worked out at 7880 nM. Moreover, the inhibition in [5] turned out to be 48%.
Consider `CCCCC#Cc1nc(NCC)c2ncn([C@H]3[C@H](O)[C@H](O)[C@@H]4C[C@@H]43)c2n1`, for which the figures for the Ki at Adenosine receptor A2a [6], at Adenosine receptor A3 [2] and at Adenosine receptor A3 [4] were 2860 nM, 6.7 nM and 176 nM, respectively. For the same molecule, the IC50 in [1] was 840 nM. Further, the inhibition in assay [5] amounted to 31%.
Regarding `CCCCC#Cc1nc(NCc2cccc(Br)c2)c2ncn([C@H]3[C@H](O)[C@H](O)[C@@H]4C[C@@H]43)c2n1`, the Activity in [10] is < 5%. Further, the Ki on Adenosine receptor A2a [6] stood at 3150 nM; at Adenosine receptor A3 [2], 8.6 nM; at Adenosine receptor A3 [4], 59 nM. Moreover, the 50% inhibitory concentration (IC50) in assay [1] was 10400 nM. The inhibition in assay [5] was 38%.

Values taken from ChEMBL document CHEMBL3124893 (J Med Chem, 2014).
